From PubChem
An excerpt weighted towards active compounds, which were near 3% of everything screened.
Cl transport mod: modulates chloride dependent transport by human KCC2; B-score of Tl+ flux slope (higher = more flux/activation; lower = inhibition) at 10 µM; 190,000 compounds, 2.2% hits; KCC2 cells, thallium flux FluoZin-2 fluorescence;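 active = thallium flux slope and its plate-corrected score both differing from the plate sample mean at a set confidence after two filtering rounds, in either direction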;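 note: slope of fluorescence scaled to starting intensity during 10 to 20 s after thallium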
PKD1 inh: blocks activity of human protein kinase D1; inhibition, % (concentration not given with the values); AID 797; 200,000 compounds, 0.056% hits; PKD1 kinase fluorescence polarization assay; in the data active = inhibition above about 50%
Rad51 HR inh: Rad51 (human) homologous recombination inhibition. Q06609. hRad51 DNA strand exchange, fluorescence dequenching. inhibition, % at 10 µM. 200,000 compounds, 0.085% hits. AID 1385;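 active = inhibition above 40% at the single screening dose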
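Test system: preformed human Rad51 ssDNA filaments; also added: Donor/quencher-labelled 47-bp dsDNA substrate; doses: 10 µM final, single point; times: 37 °C 15-min filament assembly, 30-min compound preincubation, 15-min exchange; detection: FRET fluorescence dequenching, excitation 485 nm, emission 520 nm; read-out basis: Fluorescence-based percent inhibition, control- and blank-normalised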
ROMK primary: human ROMK K+ channel modulation, primary screen. P48048. 130,000 compounds, 2% hits. Tet-inducible ROMK, thallium flux fluorescence; actives lie on both sides. B-score at 10 µM;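 active = signal ratio slope over the read window, or its plate-corrected B-score, at least 3 SD from the plate mean, either direction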;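 note: B-score of the F/F0 ratio slope over 7 to 12 s after thallium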
Target sequence (P48048 whole entry, looked up): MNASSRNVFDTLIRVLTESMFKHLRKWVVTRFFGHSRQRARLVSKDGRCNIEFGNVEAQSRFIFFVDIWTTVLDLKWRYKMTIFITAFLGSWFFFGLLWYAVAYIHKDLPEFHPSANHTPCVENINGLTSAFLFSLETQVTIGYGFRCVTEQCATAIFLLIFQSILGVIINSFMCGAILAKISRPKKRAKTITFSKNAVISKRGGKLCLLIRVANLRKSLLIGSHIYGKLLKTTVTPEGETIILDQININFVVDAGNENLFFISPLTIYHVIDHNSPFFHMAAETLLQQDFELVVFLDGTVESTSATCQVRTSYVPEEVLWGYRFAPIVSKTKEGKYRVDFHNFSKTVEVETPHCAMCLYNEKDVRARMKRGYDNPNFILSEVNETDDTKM
ROMK retest: confirmation of human ROMK potassium channel modulators. shares compounds with ROMK primary. ROMK thallium flux, fluorescence ratio; stronger effect = lower value. normalized thallium flux (F/F0 slope) at 10 µM. 3,000 compounds, 54% hits;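 active = Flux at 10 µM at least 3 SD below or above vehicle control mean in one or both replicates; inconclusive = no clear call, values can overlap the other calls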
Hits are given with their value; . = inactive; ? = inconclusive; / = no result given.

SMILES | Cl transport mod | PKD1 inh | Rad51 HR inh | ROMK primary | ROMK retest
CC(C)Cc1nc(N2CCN(C(=O)c3ccco3)CC2)c(C#N)c2c1CCC2 | . | . | . | . | 0.067
N#Cc1nc(N2CCCC2)nc(N2CCCC2)n1 | / | . | . | -3.4 | 0.063
CCOC(=O)C1=C(Cc2ccc(F)cc2)C(=O)c2ccccc2C1=O | . | . | . | -3.3 | 0.061
O=C(CSC1=NCCS1)Nc1nc2ccccc2s1 | . | . | . | . | /
Cc1ccc(C2C(C(=O)c3cccs3)=C(O)C(=O)N2c2nnc(C)s2)cc1 (stereo not given) | . | . | / | . | 0.0518
COc1ccc(NC(=S)N/N=C/c2cccn2Cc2ccccc2F)cc1 | . | . | . | . | /
COc1cccc(N2CCN(c3c(C#N)c(C(F)(F)F)nn3C)CC2)c1 | . | . | . | -4.1 | 0.06
O=C(NC(=S)Nc1cc(S(=O)(=O)N2CCOCC2)ccc1O)c1ccco1 | . | . | . | . | /
CCc1cccc(N(C(=O)c2csnn2)C(C(=O)NC(C)(C)C)c2ccncc2)c1 (stereo not given) | . | . | . | . | /
O=C(Nc1cccc(S(=O)(=O)N2CCCCCC2)c1)c1ccc2c(c1)OCO2 | . | . | / | -3.6 | .
O=C(Nc1cccc(O)c1)c1cc(S(=O)(=O)N2CCCC2)ccc1Cl | . | . | . | 3.4 | 0.1
CN(C)c1ccc(/C=C/c2cccc[n+]2[O-])cc1 | . | / | / | -4.4 | 0.054
CCCCN(C)S(=O)(=O)c1ccc(C(=O)Nc2nnc(-c3ccco3)o2)cc1 | . | . | . | 3.2 | .
Cc1ccc(N(CC(=O)NC(C)(C)C)C(=O)CNC(=O)c2cccs2)cc1C | . | . | . | . | /
O=C1Nc2ccccc2S/C1=C\C(=O)N1CCCC1 | . | . | . | / | /
CC1=NN(c2ccccc2)C(=O)/C1=C/C=C/C=C/N(C)C | . | . | . | -2.4 | 0.065
S=c1[nH]nc(-c2ccccn2)n1/N=C/c1ccco1 | . | / | . | . | /
CN(c1ccccc1)S(=O)(=O)c1cccc(NC(=O)c2ccncc2)c1 | . | / | . | / | .
CN(C(=O)CSc1nnc(-c2ccncc2)n1C)C1CCS(=O)(=O)C1 (stereo not given) | . | . | . | 3.1 | .
O=C(C1CC(Cl)CN1S(=O)(=O)c1ccc(Cl)cc1)N1CCOCC1 (stereo not given) | . | . | . | -2 | .
CC1CCCN(CC(O)CN)C1 (stereo not given) | . | . | . | / | /
Cc1ccsc1/C=C/c1ccc2cccc(O)c2n1 | . | . | . | . | /
O=C(CSc1ccccc1C(=O)O)NC1CCCCCC1 | . | / | . | / | /
O=S(=O)(c1ccc2ncn(O)c2c1)N1CCOCC1 | . | . | . | . | /
Cc1ccccc1N(CC(=O)NC1CCCC1)C(=O)c1csnn1 | . | . | . | 1.3 | ?
SMILES | Cl transport mod | PKD1 inh | Rad51 HR inh | ROMK primary | ROMK retest
c1ccc(-n2cnc3cc(NCc4cccs4)ccc32)cc1 | . | . | . | / | /
COc1ccc(N2C(=O)CSC23C(=O)Nc2ccccc23)cc1OC (stereo not given) | . | . | . | / | .
COc1ccc(C2(CNC(=O)c3ccccc3[N+](=O)[O-])CCOCC2)cc1 | . | . | . | . | /
COc1ccc(C(=O)c2ccccc2)c(OCC(=O)NC2CC2)c1 | . | . | . | . | /
Cc1cc2cc(CN(CCN(C)C)C(=S)NCc3ccco3)c(=O)[nH]c2cc1C | . | . | . | -3.7 | 0.059
O=C(c1ccc2ncsc2c1)N1CCN(c2ccccc2Cl)CC1 | . | . | . | / | /
CCCSC1=N/C(=C/c2ccsc2)C(=O)N1c1ccccc1 | . | . | . | . | /
COC(=O)[C@@](C)(O)C1(C(=O)SC(C)(C)C)CC1 | / | / | . | / | /
COC(=O)c1cc2c(cc1Cl)N1CCCCCC1=NS2(=O)=O | . | / | / | / | /
CCOC(=O)C(C)Oc1cccc2c(=O)n(CC(=O)NCc3ccc(F)cc3)ccc12 (stereo not given) | . | / | / | 3.63 | .
C=CCNCCCCOc1ccccc1-c1ccccc1 | . | . | . | -3 | 0.062
CSc1ccc(CN2CCN(Cc3ccc([N+](=O)[O-])cc3)CC2)cc1 | / | . | . | -3.9 | 0.054
COc1ccc(C(=O)c2cc([N+](=O)[O-])ccc2N2CCOCC2)cc1 | . | . | . | 5.6 | .
COc1ccc(/C=N/NC2=NCCCCC2)c(OC)c1 | . | . | . | . | /
CC(=O)Nc1ccc(S(=O)(=O)NCC(=O)OCC(=O)N2CCCc3ccccc32)cc1 | . | . | / | . | /
CCC(CC)NC(=O)c1cc([N+](=O)[O-])ccc1N1CCOCC1 | . | . | . | / | /
CCC(Oc1ccccc1)C(=O)NCCOC (stereo not given) | . | . | . | . | /
NS(=O)(=O)c1ccc(CNC(=O)c2csc3c2CCCC3)cc1 | . | . | . | . | /
Cc1ccc(/C(=N\O)c2oc3c(C)c4oc(=O)cc(C)c4cc3c2C)cc1 | . | . | / | 2.9 | 0.11
CCC(=O)Nc1nc2ccc(NC(=O)c3cc(OC)c(OC)c(OC)c3)cc2s1 | . | . | . | / | 0.0641
O=C(c1ccncc1)N1CCN(C(=O)c2cccc3ccccc23)CC1 | . | . | . | / | /
c1ccc(CCNc2nc(-c3ccccn3)nc3ccccc23)cc1 | . | / | . | / | ?
Cn1c(Cc2ccccc2)nnc1SCc1nc2ccccc2c(=O)[nH]1 | . | . | . | . | .
CC(=O)O[C@H]1CC(C)(C)C(=C=C/C(C)=C/C=C/C(C)=C/C=C/C=C(C)/C=C/C=C(\C)C(=O)C[C@@]23O[C@]2(C)C[C@@H](O)CC3(C)C)[C@](C)(O)C1 | . | / | . | / | /
Fc1ccc(-c2cnn3c(-c4cccs4)ccnc23)cc1 | . | . | . | -2.3 | 0.063
SMILES | Cl transport mod | PKD1 inh | Rad51 HR inh | ROMK primary | ROMK retest
Cc1ccc(-n2ncc(C(=O)Nc3cc(Cl)ccc3Cl)c2C2CCNCC2)cc1 | . | . | . | -6.24 | 0.0579
Cc1cc(C)c(C)c(S(=O)(=O)NC2CCN(Cc3ccccc3)CC2)c1C | . | . | . | -4.03 | 0.0635
O=C(NCc1cccnc1)/C(=C/c1ccc(-c2cccc(C(F)(F)F)c2)o1)NC(=O)c1ccccc1 | . | . | / | -5.1 | 0.054
CC/C(=N/Nc1cccc(C)c1)c1cnnc(SC)n1 | . | . | / | -4.1 | ?
CCOc1ccc(NC(=O)c2cccc(OC(=S)N3CCC(C)CC3)c2)cc1 | . | . | . | / | /
Cc1ccc(C(=O)NNC(=S)Nc2cccc(Cl)c2Cl)cc1[N+](=O)[O-] | / | . | . | 4.3 | .
CC1(C)CC(=O)C(C=NCCN2CCN(C3CC(=O)N(c4ccc(Cl)c(Cl)c4)C3=O)CC2)=C(O)C1 (stereo not given) | . | . | . | -6.7 | .
CCOc1ccc(NC(=O)CCn2c(=O)[nH]c3ccsc3c2=O)cc1 | . | . | . | . | /
c1csc(CNc2ncnc3sccc23)c1 | / | . | . | -2.9 | 0.066
COCCCn1c(N)c(-c2nc3ccccc3n2C)c2nc3ccccc3nc21 | / | . | . | -4.31 | 0.0447
